Source: ChEMBL document CHEMBL4020830, “Design, Synthesis, and Evaluation of a Novel Series of Indole Sulfonamide Peroxisome Proliferator Activated Receptor (PPAR) α/γ/δ Triple Activators: Discovery of Lanifibranor, a New Antifibrotic Clinical Candidate” (J Med Chem, 2018)
Active and inactive are the calls of the source. The calls are words filed in the database; no cut-off is given here.

Assays:
[1] = molecular target: T1, Peroxisome proliferator-activated receptor gamma (Homo sapiens, UniProt P37231)
T1 sequence (P37231 whole entry): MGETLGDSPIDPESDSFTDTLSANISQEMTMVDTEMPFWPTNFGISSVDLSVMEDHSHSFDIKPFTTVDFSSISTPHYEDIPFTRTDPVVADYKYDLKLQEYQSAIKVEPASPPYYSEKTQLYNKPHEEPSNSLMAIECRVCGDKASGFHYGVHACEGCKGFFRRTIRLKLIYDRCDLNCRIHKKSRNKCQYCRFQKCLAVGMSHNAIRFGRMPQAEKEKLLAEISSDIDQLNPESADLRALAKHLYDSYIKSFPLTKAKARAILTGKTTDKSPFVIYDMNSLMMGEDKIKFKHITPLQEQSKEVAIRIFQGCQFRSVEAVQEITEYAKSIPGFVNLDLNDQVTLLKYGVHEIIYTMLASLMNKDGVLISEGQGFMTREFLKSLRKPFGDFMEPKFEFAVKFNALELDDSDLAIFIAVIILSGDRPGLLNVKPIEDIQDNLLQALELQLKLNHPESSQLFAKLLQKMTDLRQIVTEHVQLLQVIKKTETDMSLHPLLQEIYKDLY

Mus musculus [2] = assay: Antifibrotic activity in C57Bl6/J mouse model of CCl4-induced liver fibrosis assessed as decrease in collagen deposition in liver administered po qd for 3 weeks by picrosirius red staining based assay; type: functional, organism-based
Procedure, shortened: (§1)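 CCl4-induced liver fibrosis mice were dosed orally once daily at 3, 10 or 30 mg/kg for 3 weeks. Controls were CCl4-vehicle, vehicle oil and saline-injected groups. Liver collagen was scored by picrosirius red staining of histological sections. Plasma triglycerides and adiponectin were also measured. Analysis was one-way ANOVA with Dunnett's test.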

Rattus norvegicus [3] = assay: Toxicity in Sprague-Dawley rat assessed as effect on heart weight at 100 to 1000 mg/kg for 6 weeks; type: organism-based; conditions: in vivo, 1008 h
Procedure, shortened: (§2)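 Sprague-Dawley rats were treated at 100 and 1000 mg/kg. Hematocrit and plasma volume were measured after 4 weeks and heart weight after 6 weeks. Analysis was one-way ANOVA with Dunnett's test versus control.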

Rattus norvegicus [4] = assay: Toxicity in Sprague-Dawley rat assessed as effect on plasma volume at 100 to 1000 mg/kg for 4 weeks by evans blue dye based assay; type: organism-based; conditions: in vivo, 672 h
Procedure, shortened: as §2

Mus musculus [5] = assay: Increase in plasma adiponctin level in C57Bl6/J mouse model of CCl4-induced liver fibrosis at 3 to 30 mg/kg, po qd for 3 weeks; type: functional, organism-based
Procedure, shortened: as §1

Rattus norvegicus [6] = assay: Toxicity in Sprague-Dawley rat assessed as reduction in hematocrit level at 100 to 1000 mg/kg for 4 weeks; type: organism-based; conditions: in vivo, 672 h
Procedure, shortened: as §2

[7] = molecular target: T2, Peroxisome proliferator-activated receptor delta (Mus musculus, UniProt P35396); assay: Transactivation of mouse GAL4-fused PPARdelta LBD expressed in African green monkey COS7 cells co-expressing 5Gal4 pGL3 TK Luc after overnight incubation by luciferase reporter gene assay; type: cell-based
T2 sequence (P35396 whole entry): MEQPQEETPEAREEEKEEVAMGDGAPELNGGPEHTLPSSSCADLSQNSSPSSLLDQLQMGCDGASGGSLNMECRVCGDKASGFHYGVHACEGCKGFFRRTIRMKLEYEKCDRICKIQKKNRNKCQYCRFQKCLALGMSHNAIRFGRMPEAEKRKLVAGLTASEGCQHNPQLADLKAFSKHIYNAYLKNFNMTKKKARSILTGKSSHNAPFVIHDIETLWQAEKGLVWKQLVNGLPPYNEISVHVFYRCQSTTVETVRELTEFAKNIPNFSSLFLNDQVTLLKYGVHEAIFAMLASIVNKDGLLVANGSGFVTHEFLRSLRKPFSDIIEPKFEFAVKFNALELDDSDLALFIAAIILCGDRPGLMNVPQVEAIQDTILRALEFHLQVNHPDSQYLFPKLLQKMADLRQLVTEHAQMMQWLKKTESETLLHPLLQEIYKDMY

[8] = molecular target: T1, Peroxisome proliferator-activated receptor gamma; remark: listed apart in the source
[9] = molecular target: T1, Peroxisome proliferator-activated receptor gamma; remark: listed apart in the source
[10] = molecular target: T3, Peroxisome proliferator-activated receptor gamma (Mus musculus, UniProt P37238); assay: Transactivation of mouse GAL4-fused PPARgamma LBD expressed in African green monkey COS7 cells co-expressing 5Gal4 pGL3 TK Luc after overnight incubation by luciferase reporter gene assay
T3 sequence (P37238 whole entry): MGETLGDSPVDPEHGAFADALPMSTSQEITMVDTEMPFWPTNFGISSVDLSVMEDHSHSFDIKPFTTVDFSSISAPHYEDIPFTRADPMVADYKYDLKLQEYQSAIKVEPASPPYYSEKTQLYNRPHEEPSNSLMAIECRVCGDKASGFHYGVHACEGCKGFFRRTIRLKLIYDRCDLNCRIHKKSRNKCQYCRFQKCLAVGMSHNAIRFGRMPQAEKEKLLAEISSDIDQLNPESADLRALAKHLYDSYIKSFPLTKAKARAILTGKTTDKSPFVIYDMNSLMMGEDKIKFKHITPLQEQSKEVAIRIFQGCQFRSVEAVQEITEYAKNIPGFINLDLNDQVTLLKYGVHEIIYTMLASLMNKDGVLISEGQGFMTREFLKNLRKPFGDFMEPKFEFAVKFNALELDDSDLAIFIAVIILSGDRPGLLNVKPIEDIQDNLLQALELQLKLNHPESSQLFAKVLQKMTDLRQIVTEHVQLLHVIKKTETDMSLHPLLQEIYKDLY

EC50 [1]: 3210 nM
EC50 [7]: 1560 nM
EC50 [8]: 1920 nM
EC50 [9]: 4100 nM
EC50 [10]: 202 nM
Compound: O=C(O)CCCc1cc2cc(Cl)ccc2n1S(=O)(=O)c1ccc2ncsc2c1 [LANIFIBRANOR]
Activity (Mus musculus [2]): Dose-dependent effect
Activity (Rattus norvegicus [3]): Non-Toxic
Activity (Rattus norvegicus [4]): Non-Toxic
Activity (Mus musculus [5]): Active
Activity (Rattus norvegicus [6]): Non-Toxic
